KCNK3 block: human KCNK3 channel inhibitors, primary screen, CHO cells, FluxOR thallium flux, B-score. Potassium channel subfamily K member 3 (Homo sapiens), O14649. B-score at 10 µM. FluxOR fluorescence; active compounds read low. 0.84% of 340,000 active;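 active means B-score under library mean minus 4 SD, starting fluorescence ratio at most library mean plus 5 SD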;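 further: more negative B-score means stronger inhibition of thallium flux through KCNK3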
KCNK9 inh: KCNK9 potassium channel inhibitors, primary screen, HEK293 cells, thallium flux; Potassium channel subfamily K member 9 (Homo sapiens), Q9NPC2; AID 488922, 2010; 1.2% of 310,000 active; FluxOR thallium flux fluorescence; active compounds read low; B-score at 10 µM;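 active means ratio B-score over 3 SD below the library mean, with starting fluorescence within 5 SD of its mean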;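 further: negative B-score means less thallium flux so channel inhibition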
KCNQ1 pot: potentiators or activators of KCNQ1 channel, primary screen, cell-based, thallium flux, high-throughput | 0.35% of 310,000 active | AID 2648, 2010 | B-score at 10 µM | Potassium voltage-gated channel subfamily KQT member 1 (Homo sapiens), P51787 | CHO-K1 KCNQ1, thallium flux FluxOR fluorescence; active compounds read high;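 active means fluorescence ratio B-score, a plate-corrected score, at least three library SD, with initial intensity B-score within 5 SD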
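System: Stable KCNQ1 CHO-K1 line | Incubation: 90 min dye loading and 20 min compound exposure, both at room temperature | Measure: Ratio B score | Medium: Assay buffer for compound exposure, DMSO matched across wells | Compound dosing: Single-concentration screen | Probe or stimulus: K+/Tl+ depolarizing stimulus | Measured by: Kinetic FluxOR fluorescence, 10 s baseline plus 110 s post-stimulus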
hERG protect: hERG rescue from dofetilide block, primary screen, cell-based, CHO-hERG, FluxOR thallium flux, dofetilide IC70; Voltage-gated inwardly rectifying potassium channel KCNH2 (Homo sapiens), Q12809; dofetilide IC70 present; activation (rescue from dofetilide block), less the hit threshold, % at 10 µM; 0.51% of 310,000 active;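 active means activation above the mean of controls blocked by dofetilide plus 5 SD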;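 further: thallium influx through hERG after potassium depolarization seen as dye fluorescence rise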
Target sequence (Q12809 whole entry, looked up): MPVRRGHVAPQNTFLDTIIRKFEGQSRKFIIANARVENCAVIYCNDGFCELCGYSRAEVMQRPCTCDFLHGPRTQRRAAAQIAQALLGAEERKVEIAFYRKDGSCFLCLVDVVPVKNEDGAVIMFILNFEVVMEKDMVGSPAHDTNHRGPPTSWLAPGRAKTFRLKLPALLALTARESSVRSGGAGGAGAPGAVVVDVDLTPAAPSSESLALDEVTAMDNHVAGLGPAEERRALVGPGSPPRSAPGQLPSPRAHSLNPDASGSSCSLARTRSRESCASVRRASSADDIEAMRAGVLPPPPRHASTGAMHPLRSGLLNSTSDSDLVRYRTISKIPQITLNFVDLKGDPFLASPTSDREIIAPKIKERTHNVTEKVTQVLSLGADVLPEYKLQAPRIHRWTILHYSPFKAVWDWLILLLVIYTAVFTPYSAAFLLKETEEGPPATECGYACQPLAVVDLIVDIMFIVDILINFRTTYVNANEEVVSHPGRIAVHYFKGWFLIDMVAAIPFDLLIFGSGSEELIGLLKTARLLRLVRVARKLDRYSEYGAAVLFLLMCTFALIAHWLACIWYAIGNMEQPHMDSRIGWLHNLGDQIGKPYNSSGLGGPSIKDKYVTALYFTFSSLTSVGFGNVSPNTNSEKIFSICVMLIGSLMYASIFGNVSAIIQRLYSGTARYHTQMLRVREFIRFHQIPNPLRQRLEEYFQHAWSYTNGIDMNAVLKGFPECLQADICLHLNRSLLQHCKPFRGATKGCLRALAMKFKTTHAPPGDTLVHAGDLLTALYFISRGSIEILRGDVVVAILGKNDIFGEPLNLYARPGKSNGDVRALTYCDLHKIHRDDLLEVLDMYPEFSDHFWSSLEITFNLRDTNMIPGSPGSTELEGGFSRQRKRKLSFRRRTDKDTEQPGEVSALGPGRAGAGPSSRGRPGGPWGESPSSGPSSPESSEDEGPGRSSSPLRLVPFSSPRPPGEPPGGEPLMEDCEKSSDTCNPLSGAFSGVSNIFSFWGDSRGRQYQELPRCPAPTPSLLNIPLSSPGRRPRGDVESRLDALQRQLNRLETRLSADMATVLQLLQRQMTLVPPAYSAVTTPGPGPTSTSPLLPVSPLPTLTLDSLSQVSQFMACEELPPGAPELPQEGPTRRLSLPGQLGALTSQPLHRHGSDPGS
KCNQ1 block: inhibitors of human KCNQ1 channel, primary screen, cell-based, thallium flux, high-throughput; 1.3% of 310,000 active; Potassium voltage-gated channel subfamily KQT member 1 (Homo sapiens), P51787; CHO-K1 KCNQ1, FluxOR thallium flux fluorescence; active compounds read high; B-score at 10 µM;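 active means compounds whose thallium flux B-score, printed positive for inhibition, exceeds three library SD while starting fluorescence stays within three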;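 further: channel opened by potassium depolarization with thallium stimulus after 20 min compound exposure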
KCNK3 inh conf: retest of human KCNK3 channel inhibitors, confirmation, CHO cells, FluxOR thallium flux, triplicate; shares compounds with KCNK3 block; FluxOR fluorescence; 0% buffer, 100% carvedilol maximal block; ratio percent of control, % at 10 µM; 99% of 2,400 active; AID 651638, 2012;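 active means ratio percent of control, averaged over triplicates, above buffer control mean plus 5 SD, cut at about 64% in these data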;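 further: ratio is the fluorescence rise from min to max over baseline after thallium stimulus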
KCNK3 uninduced: thallium flux inhibition in non-induced cells, primary screen, counter-screen for KCNK3 inhibitor project, cell-based, non-induced KCNK3 line, FluxOR thallium, triplicate; shares compounds with KCNK3 block; non-induced KCNK3 parental cells; active compounds read low; thallium flux ratio (lower = more inhibition) at 10 µM; 40% of 2,400 active; AID 651747, 2012;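 active means thallium flux ratio, averaged over three wells, more than 5 SD below the buffer control mean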;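 further: host cells are CHO cells without KCNK3 induction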
Each line names hits and unclear results; the compound was inactive in the other large screens (follow-up assays come after a bar, where shown). An excerpt weighted towards active compounds, which were near 3.1% of everything screened.

COc1cc(OC)cc(C(=O)N[C@H](C(=O)Nc2nc(-c3ccc(F)c(F)c3)cs2)C(C)C)c1	KCNK3 block -11 | KCNK3 inh conf 100 | KCNK3 uninduced inactive
Cc1sc2ncnc(N3CCC(C(=O)NNC(=O)COc4cccc(C(F)(F)F)c4)CC3)c2c1C	KCNK3 block -8.7 | KCNK3 inh conf 83 | KCNK3 uninduced inactive
CC(=O)N1CCOc2ccc(S(=O)(=O)NC(C)c3ccccc3)cc21 (centres undefined)	none
COC(=O)N/N=C/c1cc(N=Nc2ccccc2)ccc1O	KCNK3 block -11, KCNK9 inh -7.2 | KCNK3 inh conf 109 | KCNK3 uninduced 0.15
CCN(CC)c1nc(-c2ccc(C(=O)NN)cc2)nc(-c2ccc(C(=O)NN)cc2)n1	KCNK3 block -8.8 | KCNK3 inh conf 52 | KCNK3 uninduced inactive
Cc1cc(C)c(C#N)c(SCC(=O)c2ccc(Cl)cc2Cl)n1	KCNK3 block -10.1 | KCNK3 inh conf 108.3 | KCNK3 uninduced 0.153
Cc1ccc(SCC(=O)OCC(=O)N(CCC#N)c2ccccc2)cc1	none (no result: KCNK9 inh, KCNQ1 pot, hERG protect, KCNQ1 block)
CC[C@H](C)/C=C(C)/C=C/C1=CC2=CC(=O)[C@]3(C)OC(=O)[C@@H](C(C)=O)[C@@H]3C2=CO1	KCNK3 block -9, KCNQ1 block 6 | KCNK3 inh conf 122 | KCNK3 uninduced 0.078
CCNC(=S)N1CCc2cc(OC)c(OC)cc2C1COc1ccc(F)cc1 (centres undefined)	KCNK3 block -8.7 | KCNK3 inh conf 102 | KCNK3 uninduced inactive
CN(CC(=O)Nc1ccccc1Cl)C(=O)COC(=O)C1CC1	none
Cc1cccc(OCC(=O)Nc2ccccc2N2CCCC2)c1C	KCNK3 block -9.8 | KCNK3 inh conf 118 | KCNK3 uninduced 0.14
O=C(NNC(=S)Nc1ccc(Br)cc1)c1ccccc1	none
Cc1ccc(NC(=O)OC(C)N2CCCCC2)cc1NC(=O)OC(C)N1CCCCC1 (centres undefined)	none (no result: KCNK9 inh, KCNQ1 pot, hERG protect, KCNQ1 block)
CCn1c(NC(=O)c2ccccc2F)c(-c2cccs2)c(=O)c2ccccc21	none
Cc1c(N2C(=O)/C(=C/c3cccc4ccccc34)SC2=S)c(=O)n(-c2ccccc2)n1C	none
CC1CN(C(=O)Nc2ccc(F)cc2F)CC(C)O1 (centres undefined)	none
CC(C)C(NC(=O)c1ccccc1NC(=O)c1ccccc1)C(=O)NCCCn1ccnc1 (centres undefined)	none
COc1ccccc1N=Cc1c(C)[nH]n(-c2ccc(C)cc2C)c1=O	none
CCCCCCCOC(=O)c1ccc(OC(=O)c2cccnc2)cc1	KCNK3 block -9.44 | KCNK3 inh conf 136.0 | KCNK3 uninduced 0.14
CCCCCCSc1cccc(-c2nc3ccc(Cl)cn3c2NCc2ccccc2)c1	none
CC(C)N(CCNC(=O)c1ccc(CS(=O)(=O)c2c(Cl)cccc2Cl)o1)Cc1ccccc1	none
COc1ccc(C/C(N)=N/OC(=O)COc2ccccc2C)cc1	none
CC1(C)CC(c2nc(-c3ccc(Br)cc3)cs2)CCS1 (centres undefined)	none
CC(C)N(C(=O)COC(=O)CCC(=O)c1cccs1)c1ccccc1	none (no result: KCNK9 inh, KCNQ1 pot, hERG protect, KCNQ1 block)
N#CC1=C(N)NC(SCC(=O)Nc2ccccc2)=C(C#N)C12CCCCC2	KCNK3 block -9.5 | KCNK3 inh conf 106 | KCNK3 uninduced 0.14
Cc1cc(C(=O)CN2C(=O)c3cccc(N)c3C2=O)c(C)n1Cc1cccs1	KCNK3 block -10.9 | KCNK3 inh conf 121.3 | KCNK3 uninduced inactive
Cc1noc(C)c1NC(=O)N(C)C[C@H]1Oc2ccc(NC(=O)Nc3ccc(C(F)(F)F)cc3)cc2C(=O)N([C@H](C)CO)C[C@@H]1C	none (no result: KCNK9 inh, KCNQ1 pot, hERG protect, KCNQ1 block)
CC(O)c1nc2ccc(C(=O)O)cc2[nH]1 (centres undefined)	none
N#Cc1nc(-c2ccco2)oc1N1CCN(c2cccc(Cl)c2)CC1	KCNK3 block -9.61 | KCNK3 inh conf 111.3 | KCNK3 uninduced inactive
Cc1ccccc1C(=O)O[C@H]1[C@H](Cc2ccccc2)NS(=O)(=O)[C@H]2CC3C=C[C@]12O3	none (no result: KCNK9 inh, KCNQ1 pot, hERG protect, KCNQ1 block)
CC1=NN(C(=O)CSCc2ccccc2)C(O)(c2ccc(F)cc2)C1 (centres undefined)	KCNK3 block -9.22, KCNK9 inh -6.88 | KCNK3 inh conf 94.7 | KCNK3 uninduced inactive
O=c1c2ccccc2nc(SCc2nnc(-c3ccccc3Br)o2)n1-c1ccccc1	KCNK3 block -12, KCNK9 inh -6.9 | KCNK3 inh conf 117 | KCNK3 uninduced inactive
COc1ccc(-n2nc3c(c2NC(=O)COc2ccccc2F)CS(=O)(=O)C3)cc1	none
C(=C/c1nccc2c1[nH]c1ccccc12)/c1ccc2c(c1)OCO2	KCNK3 block -11 | KCNK3 inh conf 99 | KCNK3 uninduced inactive
C=CCn1c(C)cc(C2=NNC(=Nc3ccc(C)cc3)SC2)c1C	none
C/C(=N\NC(=O)C1(C)CC1(Br)Br)c1cccc(NC(=O)c2ccc(C)o2)c1 (centres undefined)	KCNK3 block -9.62 | KCNK3 inh conf 107.7 | KCNK3 uninduced 0.139
CCN(C(=O)COC(=O)CSc1cc(C)c2ccccc2n1)c1ccccc1	KCNK3 block -9.6 | KCNK3 inh conf 97 | KCNK3 uninduced inactive
CC(=O)c1ccc(NC(=O)c2ccc(NC(=O)c3ccco3)cc2)cc1	none
CC(C)C(CCNC(=O)CC(Cc1ccccc1)c1ccco1)c1ccco1 (centres undefined)	KCNK3 block -9.4 | KCNK3 inh conf 120 | KCNK3 uninduced 0.15
S=C(NCc1ccco1)N1CCN(C(c2ccccc2)c2ccccc2)CC1	KCNK3 block -12, KCNK9 inh -7.8 | KCNK3 inh conf 135 | KCNK3 uninduced 0.15
COc1cccc(NC(=O)COC(=O)c2c3c(nc4ccccc24)CCC(C)C3)c1 (centres undefined)	KCNK3 block -10 | KCNK3 inh conf 96 | KCNK3 uninduced inactive
COc1ccc(C(=O)CC(=O)Nc2ccc([N+](=O)[O-])cc2)cc1	none
COc1cccc(C(=O)Nc2cccc(NC(=O)c3ccccc3Cl)c2)c1	KCNK3 block -12 | KCNK3 inh conf 96 | KCNK3 uninduced inactive
CCOc1ccccc1CN1C(=O)C2(OCCO2)c2ccccc21	KCNK3 block -9.7 | KCNK3 inh conf 108 | KCNK3 uninduced inactive
COc1ccccc1C(=O)Nc1c(C(=O)N2CCN(C)CC2)oc2ccccc12	none

Screens (PubChem)
